Data set [1] concerns B16. Nature of the data set: Antitumor activity against mouse B16 cells xenografted in C57BL/6 mouse assessed as tumor growth inhibition at 0.5 mg/kg, po administered for 1 week prior to tumor injection followed by treatment for additional 2 weeks relative to vehicle-treated control. The format is functional. The gist of the method:
(§1)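 Subcutaneous B16 melanoma in C57BL/6 immunocompetent mice aged 8–12 weeks. Test agent or vehicle was given daily in drinking water at 0.5 mg/kg for one week. B16 cells were then inoculated and dosing continued for 2 more weeks. At sacrifice, tumors were excised and weighed against the vehicle group, and kidneys, livers and spleens were inspected.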

Data set [2] relates to Mus musculus. Nature of the data set: Toxicity in C57BL/6 mouse xenografted with B16 cells assessed as adverse effects at 0.5 mg/kg, po administered for 1 week prior to tumor injection followed by treatment for additional 2 weeks relative to vehicle-treated control. It is filed as organism-based. Set-up: dose 0.5 mg/kg, route oral. The settings on record: in vivo. The gist of the method: as §1

Data set [3] relates to Mus musculus. In words: Immunoenhancing activity in C57BL/6 mouse assessed as increase in total immune cells in bone marrow at 0.5 mg/kg, po administered for 1 week by trypan blue exclusion method relative to vehicle-treated control. It is filed as functional. An outline of the steps: (§2)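 Tumor-free normal mice were dosed for 1 week with test agent or vehicle. WBCs in peripheral blood and immune cells enriched from bone marrow and liver were counted by Trypan Blue exclusion and compared with the vehicle group. Columns are group means, bars SE, significance p ≤ 0.05.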

The test system of data set [4] is Mus musculus. In words: Immunoenhancing activity in C57BL/6 mouse assessed as increase in total immune cells in liver at 0.5 mg/kg, po administered for 1 week by trypan blue exclusion method relative to vehicle-treated control. It is filed as functional. The gist of the method: as §2
Data set [5] relates to Mus musculus. In words: Immunoenhancing activity in C57BL/6 mouse assessed as increase in immune subset cells in bone marrow at 0.5 mg/kg, po administered for 1 week by flow cytometric analysis relative to vehicle-treated control. It is filed as functional, organism-based. Details: dose 0.5 mg/kg. In general terms: In flow cytometry, cells or beads pass a laser one at a time.

Data set [6] deals with Mus musculus. Nature of the data set: Immunoenhancing activity in C57BL/6 mouse assessed as increase in immune subset cells in liver at 0.5 mg/kg, po administered for 1 week by flow cytometric analysis relative to vehicle-treated control. It is filed as functional, organism-based. Set-up: dose 0.5 mg/kg.
Data set [7] has as its system Mus musculus. In words: Immunomodulatory activity in C57BL/6 mouse NK cells expressing NK1.1 and CD3 assessed as cell surface CD107a expression level at 0.5 mg/kg, po administered for 1 week by YAC1 co culture-based immunostaining analysis (reference value: 41.5%). It is filed as functional.
The test system of data set [8] is Mus musculus. Nature of the data set: Immunomodulatory activity in C57BL/6 mouse CD3-deficient NK cells expressing NK1.1 assessed as […]- and IL-18 induced IFNgamma level at 0.5 mg/kg, po administered for 1 week by flow cytometric analysis (reference value: 76.7%). The format is functional.
Data set [9] deals with Mus musculus. Nature of the data set: Toxicity in C57BL/6 mouse assessed as change in body weight at 0.5 mg/kg, po administered for 3 weeks relative to vehicle-treated control. It is filed as organism-based. Details: dose 0.5 mg/kg, route oral. The settings on record: in vivo, 504 h. An outline of the steps:
(§3)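 Oral acute toxicity in normal mice dosed daily with test agent or vehicle for 3 weeks. Body, spleen and liver were inspected and weighed. Values are group means with n ≥ 4 and SE bars.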

The subject of data set [10] is Mus musculus. In words: Toxicity in C57BL/6 mouse assessed as change in liver weight at 0.5 mg/kg, po administered for 3 weeks relative to vehicle-treated control. The format is organism-based. Set-up: dose 0.5 mg/kg, route oral. The note with it: in vivo, 504 h. An outline of the steps: as §3
Data set [11] relates to Mus musculus. In words: Toxicity in C57BL/6 mouse assessed as change in spleen weight at 0.5 mg/kg, po administered for 3 weeks relative to vehicle-treated control. It is filed as organism-based. Set-up: dose 0.5 mg/kg, route oral. The settings on record: in vivo, 504 h. An outline of the steps:
as §3

Data set [12] relates to B16. In words: Growth inhibition of mouse B16 cells at 10 uM after 24 to 96 hrs by trypan blue exclusion assay. The format is functional, cell-based.
In data set [13] the test system is B16. In words: Induction of apoptosis in mouse B16 cells assessed as early apoptotic cells at 10 uM after 72 hrs by AnnexinV/PI staining-based flow cytometric analysis (reference value: 2.28%). The format is functional.
Data set [14] concerns B16. In words: Induction of apoptosis in mouse B16 cells assessed as late apoptotic cells at 10 uM after 72 hrs by AnnexinV/PI staining-based flow cytometric analysis (reference value: 2.48%). The format is functional.
Data set [15] deals with B16. In words: Induction of apoptosis in mouse B16 cells assessed as necrotic cells at 10 uM after 72 hrs by AnnexinV/PI staining-based flow cytometric analysis (reference value: 5.26%). It is filed as functional.
The subject of data set [16] is B16. In words: Induction of apoptosis in mouse B16 cells assessed as viable cells at 10 uM after 72 hrs by AnnexinV/PI staining-based flow cytometric analysis (reference value: 90%). It is filed as functional. The settings on record: B16, 72 h, read-out: Activity.
In data set [17] the test system is B16. In words: Induction of apoptosis in mouse B16 cells assessed as decrease in Bcl2 expression at 10 uM after 72 hrs by Western blot analysis. It is filed as functional, cell-based. (A western blot detects proteins with antibodies after separation by electrophoresis.)
Data set [18] has as its system Mus musculus. In words: Immunoenhancing activity in C57BL/6 mouse assessed as increase in peripheral blood WBC level at 0.5 mg/kg, po administered for 1 week by trypan blue exclusion method relative to vehicle-treated control. The format is functional. The gist of the method:
as §2

The source made the active and inactive calls. The rule behind the calls is not given here.

For the compound `O=c1oc2c(O)c(O)cc3c(=O)oc4c(O)c(O)cc1c4c23` [ELLAGIC ACID], the “growth inhibition (GI)” value in the data set with B16 [1] was “inactive”. Also, the Activity entry in the data set with Mus musculus [2] was “Non-toxic”; in the data set with Mus musculus [7], 37.2%; in the data set on Mus musculus [8], 74.9%; in the data set on Mus musculus [9], “Non-toxic”; with Mus musculus [10], “Non-toxic”; with Mus musculus [11], “Non-toxic”. In addition, the Activity in the data set on B16 [13] is recorded as 4.33%; with B16 [14], 6.84%; in the data set on B16 [15] it was 4.95%. Besides, the result in the data set on Mus musculus [3], with Mus musculus [4], with Mus musculus [5] and with Mus musculus [6] was inactive. The “growth inhibition (GI)” value with B16 [12] was “Active”. Also, the viability at 10 µM in the data set with B16 [16] turned out to be 83.9%. For the same compound, the outcome in the data set on B16 [17] was Active.

Regarding `CC(=O)Oc1cc2c(=O)oc3c(OC(C)=O)c(OC(C)=O)cc4c(=O)oc(c1OC(C)=O)c2c34` [ELLAGIC ACID TETRAACETATE], the inhibition in vivo at 0.5 mg/kg in the data set with B16 [1] (read-out: GI) turned out to be 70%. Moreover, the Activity entry with Mus musculus [2] was “Non-toxic”; in the data set with Mus musculus [18], 70%; with Mus musculus [3], 50%; in the data set on Mus musculus [4] it was 200%; in the data set on Mus musculus [7], 40.4%; with Mus musculus [8] it was 78.2%. Further, the Activity entry in the data set with Mus musculus [9] is recorded as “Non-toxic”; in the data set on Mus musculus [10] it was “Non-toxic”; in the data set on Mus musculus [11], “Non-toxic”; in the data set on B16 [13], 6.99%; in the data set with B16 [14], 9.78%; in the data set with B16 [15], 11.8%. For the same compound, the result in the data set with Mus musculus [5] and with Mus musculus [6] was inactive. For the same compound, the “growth inhibition (GI)” value in the data set on B16 [12] is “Active”. The viability at 10 µM in the data set on B16 [16] was 71.4%. In addition, the result with B16 [17] was Active.

The values above are taken from ChEMBL document CHEMBL2146403, “Synthesis and Antitumor Activity of Ellagic Acid Peracetate” (ACS Med Chem Lett, 2012).
